This note sets out measurements from ChEMBL document CHEMBL3414543, “Novel series of benzoquinones with high potency against 5-lipoxygenase in human polymorphonuclear leukocytes” (Eur J Med Chem, 2015).

In assay [1] the target is T1, Polyunsaturated fatty acid 5-lipoxygenase (Homo sapiens, UniProt P09917).
T1 sequence (P09917 whole entry): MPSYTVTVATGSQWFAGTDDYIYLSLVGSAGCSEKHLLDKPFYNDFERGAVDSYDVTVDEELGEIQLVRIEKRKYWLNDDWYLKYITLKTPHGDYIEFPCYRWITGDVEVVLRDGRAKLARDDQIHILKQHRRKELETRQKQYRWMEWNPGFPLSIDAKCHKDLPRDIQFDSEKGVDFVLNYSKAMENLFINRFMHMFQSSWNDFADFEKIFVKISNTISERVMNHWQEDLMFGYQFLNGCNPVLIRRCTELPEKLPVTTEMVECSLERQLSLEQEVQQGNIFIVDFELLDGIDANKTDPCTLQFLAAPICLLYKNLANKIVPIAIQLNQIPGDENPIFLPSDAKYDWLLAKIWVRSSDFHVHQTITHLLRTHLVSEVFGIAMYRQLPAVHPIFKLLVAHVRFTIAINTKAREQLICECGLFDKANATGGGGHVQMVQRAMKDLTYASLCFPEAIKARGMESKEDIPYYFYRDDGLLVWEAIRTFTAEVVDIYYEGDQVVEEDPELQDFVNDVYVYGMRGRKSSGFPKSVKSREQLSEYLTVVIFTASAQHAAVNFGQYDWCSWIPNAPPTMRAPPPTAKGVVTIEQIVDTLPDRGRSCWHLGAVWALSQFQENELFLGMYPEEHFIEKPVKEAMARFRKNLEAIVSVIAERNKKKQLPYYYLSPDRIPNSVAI
The assay is described as follows: Inhibition of 5-LOX in A23187-stimulated human blood PMNL assessed as reduction in lipoxygenase products formation pre-incubated for 15 mins followed by stimulation with A23187 for 10 mins by RP-HPLC based cell based assay. A digest of the protocol: (§1)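 Human PMNL (5 × 10⁶ in 1 ml PBS pH 7.4, 1 mg/ml glucose, 1 mM CaCl₂), preincubated 15 min at 37 °C with compound or 0.1% DMSO, then stimulated 10 min at 37 °C with A23187, with or without AA. 5-LO products measured. Values are mean ± S.E. of 3–4 independent experiments. IC₅₀ read graphically from 4–5 concentrations.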

For assay [2], the target named is T2, Polyunsaturated fatty acid lipoxygenase ALOX12 (Homo sapiens) (UniProt P18054).
T2 sequence (whole entry): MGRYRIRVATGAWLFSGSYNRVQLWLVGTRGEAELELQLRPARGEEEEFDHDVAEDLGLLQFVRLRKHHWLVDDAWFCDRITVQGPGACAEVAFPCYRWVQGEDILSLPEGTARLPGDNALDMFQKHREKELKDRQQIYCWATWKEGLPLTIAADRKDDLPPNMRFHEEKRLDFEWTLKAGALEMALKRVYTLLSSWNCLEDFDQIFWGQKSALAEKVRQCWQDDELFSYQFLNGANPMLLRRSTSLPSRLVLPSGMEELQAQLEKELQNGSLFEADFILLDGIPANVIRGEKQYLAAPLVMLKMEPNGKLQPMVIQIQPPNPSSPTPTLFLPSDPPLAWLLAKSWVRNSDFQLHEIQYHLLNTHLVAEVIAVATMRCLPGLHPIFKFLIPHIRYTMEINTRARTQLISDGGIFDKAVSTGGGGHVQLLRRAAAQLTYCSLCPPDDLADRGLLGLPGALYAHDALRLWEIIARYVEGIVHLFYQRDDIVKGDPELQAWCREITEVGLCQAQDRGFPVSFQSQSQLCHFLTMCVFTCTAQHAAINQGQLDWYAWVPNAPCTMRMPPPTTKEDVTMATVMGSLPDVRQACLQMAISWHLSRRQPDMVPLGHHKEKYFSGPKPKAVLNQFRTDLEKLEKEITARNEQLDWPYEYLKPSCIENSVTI
Briefly: Inhibition of 12-LOX in human blood PMNL assessed as remaining activity by measuring 12-HETE synthesis at 10 uM. A digest of the protocol:
(§2)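 PMNL isolated from heparinized blood of fasted healthy donors by dextran sedimentation and Nycoprep centrifugation, with hypotonic lysis of erythrocytes. Cells at 5 × 10⁶ in 1 ml PBS pH 7.4 with 1 mg/ml glucose and 1 mM CaCl₂, preincubated 15 min at 37 °C with compound or 0.1% DMSO vehicle, then stimulated 10 min at 37 °C. 12-HETE or 15-HETE formation measured.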

Assay [3] has as its target T1, Polyunsaturated fatty acid 5-lipoxygenase. The assay is described as follows: Inhibition of human recombinant 5-LOX expressed in Escherichia coli BL21 incubated for 10 mins in presence of arachidonic acid by RP-HPLC based cell-free assay. The procedure, abridged: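 Recombinant human 5-LO, semi-purified from a 40,000 × g lysate supernatant on ATP-agarose, diluted in ice-cold PBS with 1 mM EDTA and 1 mM ATP. Preincubated 10 min at 4 °C with compound or 0.1% DMSO, warmed 30 s at 37 °C, then started with 2 mM CaCl₂ plus 20 µM AA. Reaction 10 min at 37 °C, stopped with cold methanol, products by RP-HPLC. IC₅₀ from 4–5 concentrations.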

Assay [4] concerns the target T3, Polyunsaturated fatty acid lipoxygenase ALOX15 (Homo sapiens) (UniProt P16050).
T3 sequence (whole entry): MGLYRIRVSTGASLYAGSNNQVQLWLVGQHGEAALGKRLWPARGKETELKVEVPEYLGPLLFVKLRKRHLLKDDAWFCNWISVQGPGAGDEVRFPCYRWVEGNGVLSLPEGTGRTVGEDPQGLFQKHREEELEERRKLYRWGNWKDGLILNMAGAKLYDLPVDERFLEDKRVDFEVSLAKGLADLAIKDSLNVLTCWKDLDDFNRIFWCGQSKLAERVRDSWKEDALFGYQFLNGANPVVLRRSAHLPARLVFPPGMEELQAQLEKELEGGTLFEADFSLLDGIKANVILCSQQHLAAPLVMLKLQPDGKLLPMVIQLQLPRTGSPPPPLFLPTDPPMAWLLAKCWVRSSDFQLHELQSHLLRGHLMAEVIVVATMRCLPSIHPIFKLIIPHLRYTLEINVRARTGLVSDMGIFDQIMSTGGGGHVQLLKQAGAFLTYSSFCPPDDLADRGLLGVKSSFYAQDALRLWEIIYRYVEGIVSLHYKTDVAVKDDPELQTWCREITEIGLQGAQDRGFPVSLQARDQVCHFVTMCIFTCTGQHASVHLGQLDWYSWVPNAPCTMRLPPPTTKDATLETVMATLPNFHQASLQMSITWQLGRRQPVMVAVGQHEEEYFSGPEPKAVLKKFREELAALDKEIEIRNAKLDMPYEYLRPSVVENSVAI
Briefly: Inhibition of 15-LOX-1 in human blood PMNL assessed as remaining activity by measuring 15-HETE synthesis at 10 uM. A digest of the protocol: as §2

For assay [5], the target named is T1, Polyunsaturated fatty acid 5-lipoxygenase. Briefly: Inhibition of 5-LOX in A23187-stimulated human blood PMNL assessed as reduction in lipoxygenase products formation in presence of arachidonic acid pre-incubated for 15 mins followed by stimulation with A23187 for 10 mins by RP-HPLC based cell based assay. The procedure, abridged: as §1

SMILES strings stand for the structures.

In the case of `COC1=CC(=O)C(OC)=C(C/C=C(\C)CC/C=C(\C)CCC=C(C)C)C1=O`, the figures for the half-inhibitory concentration (IC50) in assay [1], in assay [3] and in assay [5] were 310 nM, 1700 nM and 1200 nM, respectively. The Activity in assay [2] was found to be 139%; in assay [4] it was 136%.
In the case of `CCCCCCCCCCCCCCC1=C(OC)C(OC)=CC(=O)C1=O`, the IC50 in assay [1] came to 120 nM; in assay [3], 40 nM; in assay [5] it was 90 nM. Besides, the Activity in assay [2] came out at 87.3%; in assay [4], 139%.
Taken in the same sequence, the figures for `CCCCCCCCCCCC1=C(OC)C(=O)C=C(OC)C1=O` were 200 nM, 930 nM, 590 nM, 161% and 93.4%.
Take `CCCCCCCCC1=C(OC)C(OC)=CC(=O)C1=O`: the IC50 in assay [1] was 380 nM; in assay [3], 330 nM; in assay [5], 820 nM. Besides, the Activity in assay [2] was 59.3%; in assay [4] it was 102%.
Taken in the same sequence, the figures for `CCCCCCCCCCCCCCC1=C(O)C(=O)C=C(OC)C1=O` were 270 nM, 420 nM, 490 nM, 114% and 116%.
The matching figures for `CCCCCCCCCCCCC1=C(OC)C(=O)C=C(OC)C1=O`: 630 nM, 610 nM, 490 nM, 138% and 127%.
Taken in the same sequence, the figures for `CCCCCCCCC1=C(OC)C(=O)C=C(OC)C1=O` were 320 nM, 1200 nM, 570 nM, 89.6% and 123%.
On to `CCCCCCCCCCCCCCC1=C(O)C(=O)C=C(O)C1=O`, for which the IC50 in assay [1] is 3100 nM; in assay [3], 170 nM; in assay [5] it was 5100 nM. Further, the Activity is 101% in assay [2] and 139% in assay [4].
Taken in the same sequence, the figures for `COC1=CC(=O)C(OC)=C(C/C=C(\C)CCC=C(C)C)C1=O` were 450 nM, 3300 nM, 1600 nM, 90.3% and 127%.
With `CCCCCCCCCCCCC1=C(O)C(=O)C=C(O)C1=O`, the figures for the IC50 in assay [1], in assay [3] and in assay [5] were 4600 nM, 170 nM and 3900 nM, respectively. The Activity in assay [2] amounted to 90.6%; in assay [4], 65.1%.
As to `N#C/C(=C\c1ccc(O)c(O)c1)C(=O)OC/C=C/c1ccccc1`, the figures for the Activity in assay [2] and in assay [4] were 0.91% and 5.2%, respectively.
Take `CCCCCCCCCCCCCCCC1=C(O)C(=O)C=C(OC)C1=O`: the IC50 in assay [1] amounted to 390 nM; in assay [3] it was 270 nM; in assay [5], 860 nM. Besides, the Activity in assay [2] amounted to 92.8%; in assay [4] it was 103%.
The matching figures for `CCCCCCC1=C(OC)C(OC)=CC(=O)C1=O`: 330 nM, 2600 nM, 990 nM, 18.6% and 91.7%.
The matching figures for `CCCCCCCCCCC1=C(O)C(=O)C=C(OC)C1=O`: 590 nM, 4300 nM, 2700 nM, 122% and 123%.
Taken in the same sequence, the figures for `CCCCCCCCCCCCCC1=C(O)C(=O)C=C(O)C1=O` [Rapanone] were 2500 nM, 220 nM, 4700 nM, 84.3% and 124%.
As for `CCCCCCCCCCCC1=C(O)C(=O)C=C(OC)C1=O` [5-O-METHYLEMBELIN], the figures for the IC50 in assay [1], in assay [3] and in assay [5] were 680 nM, 3800 nM and 1300 nM, respectively. The figures for the Activity in assay [2] and in assay [4] were 138% and 131%, respectively.
`CCCCCCCCCCC1=C(OC)C(=O)C=C(OC)C1=O`: the IC50 in assay [1] was 600 nM; in assay [3], 1800 nM; in assay [5] it was 1700 nM. Also, the Activity in assay [2] amounted to 144%.
